# ChEMBL document CHEMBL3393022, “Ligand-induced conformational change of Plasmodium falciparum AMA1 detected using 19F NMR” (J Med Chem, 2014)
# Activity calls are given as the source filed them. The calls are words filed in the database; no cut-off is given here. Residues, ends and D or L forms follow the SMILES beside them.
# Experiments:
# [1] = biological target: T1, Apical membrane antigen 1 (Plasmodium falciparum (isolate 3D7)) (UniProt Q7KQK5); test: Binding affinity to Plasmodium falciparum 3D7 5F-Trp-tagged AMA1 assessed as downfield shifts of W110 peak by 19F-NMR spectroscopy in presence of R1/RON2L
# T1 sequence (whole entry): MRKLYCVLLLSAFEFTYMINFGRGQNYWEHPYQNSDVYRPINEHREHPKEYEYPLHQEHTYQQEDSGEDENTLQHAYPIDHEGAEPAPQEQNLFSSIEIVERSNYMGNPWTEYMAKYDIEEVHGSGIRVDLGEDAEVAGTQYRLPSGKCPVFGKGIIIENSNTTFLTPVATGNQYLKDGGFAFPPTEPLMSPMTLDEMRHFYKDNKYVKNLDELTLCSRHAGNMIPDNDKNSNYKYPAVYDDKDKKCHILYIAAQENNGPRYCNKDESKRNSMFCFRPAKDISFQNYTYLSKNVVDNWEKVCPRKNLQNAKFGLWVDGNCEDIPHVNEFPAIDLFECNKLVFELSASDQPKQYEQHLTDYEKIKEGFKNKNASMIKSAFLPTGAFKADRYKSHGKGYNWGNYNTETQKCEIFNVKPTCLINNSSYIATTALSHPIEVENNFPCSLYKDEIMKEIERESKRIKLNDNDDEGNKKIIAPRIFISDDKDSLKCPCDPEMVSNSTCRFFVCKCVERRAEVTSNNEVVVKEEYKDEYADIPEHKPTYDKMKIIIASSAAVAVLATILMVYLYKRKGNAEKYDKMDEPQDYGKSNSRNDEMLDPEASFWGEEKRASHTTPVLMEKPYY
# [2] = biological target: T2, Apical membrane antigen 1 (Plasmodium falciparum (isolate 3D7), UniProt Q7KQK5); test: Binding affinity to Plasmodium falciparum 3D7 AMA1 (108 to 434) expressed in Escherichia coli BL21(DE3) by SPR analysis
# T2 sequence (Q7KQK5 whole entry): T1 sequence (whole entry)
# Outline: (§1)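 SPR at 25 °C in PBS–0.1% Tween, flow 30 μL/min, with AMA1 immobilised on a GLC chip. Peptides were injected for 8 min at 50–3.125 nM, with 800 s dissociation. A lane without AMA1 and buffer or DMSO signals were subtracted. Regeneration used 0.85% phosphoric acid.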
# [3] = biological target: T1, Apical membrane antigen 1 (Plasmodium falciparum (isolate 3D7)); test: Binding affinity to Plasmodium falciparum 3D7 5F-Trp-tagged AMA1 F367W mutant assessed as decrease in the W367 line width at 1 and 3 mM by 19F-NMR spectroscopy in presence of R1/RON2L
# Outline: (§2)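 5F-Trp-labelled 3D7 PfAMA1(108–434) F367W from E. coli BL21(DE3), induced with 1 mM IPTG for 3 h after glyphosate/Phe/Tyr/5F-Trp, refolded and purified into 20 mM phosphate pH 7.4. Small-molecule ligands were added from 100 mM stocks in H2O, ethanol or DMSO to 1 and 3 mM. 19F spectra: 2K scans, 8K complex points, 150 ppm sweep width, under 40 min, compared with free protein.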
# [4] = biological target: T1, Apical membrane antigen 1 (Plasmodium falciparum (isolate 3D7)); test: Binding affinity to Plasmodium falciparum 3D7 5F-Trp-tagged AMA1 F367W mutant at 1 and 3 mM by 19F-NMR spectroscopy in presence of R1/RON2L
# Outline: as §2
# [5] = biological target: Apical membrane antigen 1 (Plasmodium falciparum (isolate 3D7), UniProt Q7KQK5, F367W); test: Binding affinity to Plasmodium falciparum 3D7 AMA1 F367W mutant expressed in Escherichia coli BL21(DE3) at 1 and 3 mM by SPR analysis
# [6] = biological target: Apical membrane antigen 1 (Plasmodium falciparum (isolate 3D7), UniProt Q7KQK5); test: Binding affinity to Plasmodium falciparum 3D7 AMA1 373W insertion mutant expressed in Escherichia coli BL21(DE3) by SPR analysis
# Outline: as §1
Compound,Activity [1],Kd [2],Activity [3],Activity [4],Kd [5],Kd [6]
CC[C@H](C)[C@H](NC(=O)[C@H](CCC(N)=O)NC(=O)[C@H](CCC(N)=O)NC(=O)[C@@H]1CCCN1C(=O)[C@@H]1CCCN1C(=O)[C@H](CO)NC(=O)[C@H](CCSC)NC(=O)[C@H](CCCNC(=N)N)NC(=O)[C@@H](NC(=O)[C@@H](NC(=O)[C@H](Cc1ccccc1)NC(=O)[C@@H](N)CS)[C@@H](C)O)[C@@H](C)O)C(=O)N[C@@H](CS)C(=O)O (H-CFTTRMSPPQQIC-OH),Active,40000 nM,,,,
Nc1ccc2nc(N3CCCCC3)[nH]c2c1,Dose-dependent effect,,inactive,Active,,
Cc1nc(N)sc1-c1ccc(N)cc1,Dose-dependent effect,,Dose-dependent effect,,,
Nc1cc(N)cc(-c2nc3ccccc3[nH]2)c1,Active,,inactive,Active,,
H-VFAEFLPLFSKFGSRMHILK-OH,Active,23 nM,,,20 nM,50 nM
